Test results published in ChEMBL document CHEMBL1125826, “Synthesis and biological activity of 5-amino- and 5-hydroxyquinolones, and the overwhelming influence of the remote N1-substituent in determining the structure-activity relationship” (1991).
Values after ≈ are worked out from the molar mass of the structure shown.

Experiments:
Assay type in all cases: functional
[1] = tested on: Enterococcus faecalis; assay: Antibacterial activity was determined against gram positive organism, Streptococcus faecalis MGH-2
Procedure, shortened: (§1)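 MIC (µg/mL) by standard microtitration against a panel of 10 Gram-positive and Gram-negative organisms; values averaged from multiple experiments.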

[2] = tested on: Streptococcus pyogenes; assay: The in vivo potency was determined in female charles river CD-1 mice infected with Streptococcus pyogenes after sc administration; details: for ED50: Streptococcus pyogenes, sc, read-out: PD50
Procedure, shortened: (§2)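 Acute lethal systemic infection in female CD-1 mice, 16 mice per route; single subcutaneous dose given at the time of challenge; median protective dose (PD50, mg/kg) determined.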

[3] = tested on: Staphylococcus aureus; assay: (§3) Antibacterial activity was determined against gram positive organism, Staphylococcus aureus H228; procedure, shortened: as §1
[4] = tested on: Escherichia coli; assay: The in vivo potency was determined in female charles river CD-1 mice infected with Escherichia coli after peroral administration; details: for ED50: Escherichia coli, po, read-out: PD50
Procedure, shortened: (§4)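 Acute lethal systemic infection in female CD-1 mice, 16 mice per route; single dose given orally by gavage at the time of challenge; median protective dose (PD50, mg/kg) determined.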

[5] = tested on: Klebsiella pneumoniae; assay: Antibacterial activity was determined against gram negative organism, Klebsiella pneumoniae MGH-2; procedure, shortened: as §1
[6] = tested on: Streptococcus pneumoniae; assay: (§5) Antibacterial activity was determined against gram positive organism, Streptococcus pneumoniae SV-1; procedure, shortened: as §1
[7] = tested on: Escherichia coli; assay: Antibacterial activity was determined against gram negative organism, Escherichia coli vogel; procedure, shortened: as §1
[8] = tested on: Bacteria; assay: (§6) MIC ratio measured as the mean MICs of gram-positive bacteria
Procedure, shortened: (§7)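 Geometric mean of the microtitration MICs (µg/mL) over the Gram-negative organisms, and separately over the Gram-positive organisms, of the 10-strain panel; individual MICs averaged from multiple experiments.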

[9] = tested on: Streptococcus pyogenes; assay: Antibacterial activity was determined against gram positive organism, Streptococcus pyogenes C203; procedure, shortened: as §1
[10] = tested on: Pseudomonas aeruginosa; assay: Antibacterial activity was determined against gram negative organism, Pseudomonas aeruginosa UI-18; procedure, shortened: as §1
[11] = tested on: Staphylococcus aureus; assay: (§8) Antibacterial activity was determined against gram positive organism, Staphylococcus aureus UC76; procedure, shortened: as §1
[12] = tested on: Enterobacter cloacae; assay: Antibacterial activity was determined against gram negative organism, Enterobacter cloacae MA2646
[13] = tested on: Streptococcus pneumoniae; assay: The in vivo potency was determined in female charles river CD-1 mice infected with Streptococcus pneumoniae after peroral administration; details: for ED50: Streptococcus pneumoniae, po, read-out: PD50; procedure, shortened: as §4
[14] = tested on: Streptococcus pyogenes; assay: The in vivo potency was determined in female charles river CD-1 mice infected with Streptococcus pyogenes after peroral administration; details: for ED50: Streptococcus pyogenes, po, read-out: PD50; procedure, shortened: as §4
[15] = tested on: Bacteria; assay: Antibacterial activity was determined against gram negative organism, Providencia rettgeri. M1771; procedure, shortened: as §1
[16] = tested on: Streptococcus pneumoniae; assay: The in vivo potency was determined in female charles river CD-1 mice infected with Streptococcus pneumoniae after sc administration; details: for ED50: Streptococcus pneumoniae, sc, read-out: PD50; procedure, shortened: as §2
[17] = tested on: Escherichia coli; assay: The in vivo potency was determined in female charles river CD-1 mice infected with Escherichia coli after sc administration; details: for ED50: Escherichia coli, sc, read-out: PD50; procedure, shortened: as §2
[18] = tested on: Bacteria; assay: (§9) MIC ratio measured as the mean MICs of gram-negative bacteria; procedure, shortened: as §7
[19] = molecular target: DNA gyrase (Escherichia coli) (UniProt P0AES6+P0AES4); assay: Minimum inhibitory concentration against Escherichia coli DNA-gyrase in supercoiling assay
[20] = as §6; procedure, shortened: as §7
[21] = as §9; procedure, shortened: as §7
[22] = tested on: Staphylococcus aureus; assay: as §3; remark: listed apart in the source
Procedure, shortened: (§10)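 Broth microtitration MIC against a panel of 10 Gram-positive and Gram-negative organisms; MIC in µg/mL, averaged over multiple experiments.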

[23] = tested on: Staphylococcus aureus; assay: as §8; procedure, shortened: as §10; remark: listed apart in the source
[24] = tested on: Streptococcus pneumoniae; assay: as §5; procedure, shortened: as §10; remark: listed apart in the source
[25] = Enterococcus faecalis, read-out: MIC
[26] = Staphylococcus aureus, read-out: MIC
[27] = Klebsiella pneumoniae, read-out: MIC
[28] = Streptococcus pneumoniae, read-out: MIC
[29] = Escherichia coli, read-out: MIC
[30] = Streptococcus pyogenes, read-out: MIC
[31] = Pseudomonas aeruginosa, read-out: MIC
[32] = Enterobacter cloacae, read-out: MIC

SMILES: NC1CCN(c2c(F)cc3c(=O)c(C(=O)O)cn(C4CC4)c3c2Cl)C1 (stereo in doubt; 1h-4) [CLINAFLOXACIN]
- MIC [1]: 0.05 µg/mL (≈ 0.137 µM)
- PD50 [2]: 4 mg/kg
- MIC [3]: 0.025 µg/mL (≈ 0.0683 µM)
- PD50 [4]: 3 mg/kg
- MIC [5]: 0.025 µg/mL (≈ 0.0683 µM)
- MIC [6]: 0.025 µg/mL (≈ 0.0683 µM)
- MIC [7]: 0.025 µg/mL (≈ 0.0683 µM)
- Geometric mean MIC over Gram-positive bacteria (µg/mL) [8]: 0.029
- MIC [9]: 0.05 µg/mL (≈ 0.137 µM)
- MIC [10]: 0.05 µg/mL (≈ 0.137 µM)
- MIC [11]: 0.013 µg/mL (≈ 0.0355 µM)
- MIC [12]: 0.025 µg/mL (≈ 0.0683 µM)
- PD50 [13]: 14 mg/kg
- PD50 [14]: 10 mg/kg
- MIC [15]: 0.025 µg/mL (≈ 0.0683 µM)
- PD50 [16]: 5 mg/kg
- PD50 [17]: 0.6 mg/kg

SMILES: C[C@@H]1CN(c2c(F)c(N)c3c(=O)c(C(=O)O)cn(C4CC4)c3c2F)C[C@H](C)N1 [SPARFLOXACIN]
- MIC [1, 25]: 0.1 µg/mL (≈ 0.255 µM)
- ED50 [2]: 13 mg/kg
- MIC [3, 26]: 0.05 µg/mL (≈ 0.127 µM)
- ED50 [4]: 1 mg/kg
- MIC [5, 27]: 0.05 µg/mL (≈ 0.127 µM)
- MIC [6, 28]: 0.05 µg/mL (≈ 0.127 µM)
- MIC [7, 29]: 0.025 µg/mL (≈ 0.0637 µM)
- Geometric mean MIC over Gram-positive bacteria (µg/mL) [8]: 0.05
- MIC [9, 30]: 0.1 µg/mL (≈ 0.255 µM)
- MIC [10, 31]: 0.8 µg/mL (≈ 2.04 µM)
- MIC [11, 26]: 0.013 µg/mL (≈ 0.0331 µM)
- Geometric mean MIC over Gram-negative bacteria (µg/mL) [18]: 0.087
- MIC [12, 32]: 0.025 µg/mL (≈ 0.0637 µM)
- ED50 [13]: 17 mg/kg
- ED50 [14]: 14 mg/kg
- MIC [19]: 2.5 µg/mL (≈ 6.37 µM)
- MIC ([15]; Bacteria, read-out: MIC): 0.2 µg/mL (≈ 0.51 µM)
- ED50 [16]: 17 mg/kg
- ED50 [17]: 0.4 mg/kg

SMILES: Nc1c(F)c(N2CCC(N)C2)c(Cl)c2c1c(=O)c(C(=O)O)cn2C1CC1 (configuration not stated)
- Ratio [20]: 0.076
- MIC [1, 25]: 0.1 µg/mL (≈ 0.263 µM)
- MIC [3, 26]: 0.1 µg/mL (≈ 0.263 µM)
- ED50 [4]: 6 mg/kg
- MIC [5, 27]: 0.05 µg/mL (≈ 0.131 µM)
- MIC [6, 28]: 0.1 µg/mL (≈ 0.263 µM)
- MIC [7, 29]: 0.025 µg/mL (≈ 0.0657 µM)
- MIC [9, 30]: 0.1 µg/mL (≈ 0.263 µM)
- MIC [10, 31]: 0.8 µg/mL (≈ 2.1 µM)
- MIC [11]: 0.025 µg/mL (≈ 0.0657 µM)
- Ratio [21]: 0.076
- MIC [12, 32]: 0.025 µg/mL (≈ 0.0657 µM)
- MIC ([15]; Bacteria, read-out: MIC): 0.1 µg/mL (≈ 0.263 µM)
- ED50 [17]: 1 mg/kg

SMILES: CCn1cc(C(=O)O)c(=O)c2cc(F)c(N3CCNCC3)cc21 [NORFLOXACIN]
- Ratio [20]: 0.61
- MIC [1, 25]: 1.6 µg/mL (≈ 5.01 µM)
- MIC [5, 27]: 0.05 µg/mL (≈ 0.157 µM)
- MIC [22]: 0.8 µg/mL (≈ 2.51 µM)
- MIC [7, 29]: 0.025 µg/mL (≈ 0.0783 µM)
- MIC [9, 30]: 0.8 µg/mL (≈ 2.51 µM)
- MIC [10, 31]: 0.2 µg/mL (≈ 0.626 µM)
- Ratio [21]: 0.057
- MIC [12, 32]: 0.1 µg/mL (≈ 0.313 µM)
- MIC [23]: 0.05 µg/mL (≈ 0.157 µM)
- MIC ([15]; Bacteria, read-out: MIC): 0.025 µg/mL (≈ 0.0783 µM)
- MIC [24]: 1.6 µg/mL (≈ 5.01 µM)

SMILES: NC1CCN(c2c(F)cc3c(=O)c(C(=O)O)cn(C4CC4)c3c2Cl)C1 (stereo in doubt; 1f-4) [CLINAFLOXACIN]
- MIC [1, 25]: 0.1 µg/mL (≈ 0.273 µM)
- ED50 [2]: 4 mg/kg
- MIC [3]: 0.1 µg/mL (≈ 0.273 µM)
- ED50 [4]: 3 mg/kg
- MIC [5, 27]: 0.05 µg/mL (≈ 0.137 µM)
- MIC [6]: 0.1 µg/mL (≈ 0.273 µM)
- MIC [7, 29]: 0.025 µg/mL (≈ 0.0683 µM)
- Geometric mean MIC over Gram-positive bacteria (µg/mL) [8]: 0.075
- MIC [9, 30]: 0.1 µg/mL (≈ 0.273 µM)
- MIC [10]: 0.2 µg/mL (≈ 0.547 µM)
- MIC [11, 26]: 0.025 µg/mL (≈ 0.0683 µM)
- MIC [12, 32]: 0.025 µg/mL (≈ 0.0683 µM)
- PD50 [13]: 97 mg/kg
- PD50 [14]: 43 mg/kg
- MIC [15]: 0.1 µg/mL (≈ 0.273 µM)
- PD50 [16]: 11 mg/kg
- ED50 [17]: 0.5 mg/kg

SMILES: CCNCC1CCN(c2c(F)cc3c(=O)c(C(=O)O)cn(C4CC4)c3c2F)C1 (configuration not stated) [PD-117558]
- MIC [1, 25]: 0.025 µg/mL (≈ 0.0639 µM)
- ED50 [2]: 2 mg/kg
- MIC [3, 26]: 0.05 µg/mL (≈ 0.128 µM)
- ED50 [4]: 4 mg/kg
- MIC [5, 27]: 0.1 µg/mL (≈ 0.255 µM)
- MIC [6, 28]: 0.025 µg/mL (≈ 0.0639 µM)
- MIC [7, 29]: 0.05 µg/mL (≈ 0.128 µM)
- Geometric mean MIC over Gram-positive bacteria (µg/mL) [8]: 0.025
- MIC [9, 30]: 0.025 µg/mL (≈ 0.0639 µM)
- MIC [10, 31]: 0.4 µg/mL (≈ 1.02 µM)
- MIC [11, 26]: 0.013 µg/mL (≈ 0.0332 µM)
- Geometric mean MIC over Gram-negative bacteria (µg/mL) [18]: 0.13
- MIC [12, 32]: 0.1 µg/mL (≈ 0.255 µM)
- ED50 [13]: 2 mg/kg
- ED50 [14]: 5 mg/kg
- MIC [19]: 0.25 µg/mL (≈ 0.639 µM)
- MIC ([15]; Bacteria, read-out: MIC): 0.2 µg/mL (≈ 0.511 µM)
- ED50 [16]: 0.5 mg/kg
- ED50 [17]: 1 mg/kg

SMILES: Nc1c(F)c(N2CCNCC2)c(F)c2c1c(=O)c(C(=O)O)cn2C1CC1
- MIC [1, 25]: 0.05 µg/mL (≈ 0.137 µM)
- ED50 [2]: 23 mg/kg
- MIC [3, 26]: 0.05 µg/mL (≈ 0.137 µM)
- ED50 [4]: 0.8 mg/kg
- MIC [5, 27]: 0.025 µg/mL (≈ 0.0686 µM)
- MIC [6, 28]: 0.05 µg/mL (≈ 0.137 µM)
- MIC [7, 29]: 0.013 µg/mL (≈ 0.0357 µM)
- Geometric mean MIC over Gram-positive bacteria (µg/mL) [8]: 0.044
- MIC [9, 30]: 0.1 µg/mL (≈ 0.274 µM)
- MIC [10, 31]: 0.025 µg/mL (≈ 0.0686 µM)
- MIC [11, 26]: 0.013 µg/mL (≈ 0.0357 µM)
- Geometric mean MIC over Gram-negative bacteria (µg/mL) [18]: 0.022
- MIC [12, 32]: 0.013 µg/mL (≈ 0.0357 µM)
- ED50 [13]: 68 mg/kg
- ED50 [14]: 31 mg/kg
- MIC [19]: 0.5 µg/mL (≈ 1.37 µM)
- MIC ([15]; Bacteria, read-out: MIC): 0.05 µg/mL (≈ 0.137 µM)
- ED50 [16]: 27 mg/kg
- ED50 [17]: 0.2 mg/kg
